Test results published in ChEMBL document CHEMBL3046350, “Design, synthesis and herbicidal activity of new iron chelating motifs for HPPD-inhibitors” (Bioorg Med Chem, 2009).

What was measured:
[1] = biological target: T1, 4-hydroxyphenylpyruvate dioxygenase (Arabidopsis thaliana, UniProt P93836); assay: Inhibition of Arabidopsis thaliana 4-hydroxyphenylpyruvate dioxygenase
T1 sequence (P93836 whole entry): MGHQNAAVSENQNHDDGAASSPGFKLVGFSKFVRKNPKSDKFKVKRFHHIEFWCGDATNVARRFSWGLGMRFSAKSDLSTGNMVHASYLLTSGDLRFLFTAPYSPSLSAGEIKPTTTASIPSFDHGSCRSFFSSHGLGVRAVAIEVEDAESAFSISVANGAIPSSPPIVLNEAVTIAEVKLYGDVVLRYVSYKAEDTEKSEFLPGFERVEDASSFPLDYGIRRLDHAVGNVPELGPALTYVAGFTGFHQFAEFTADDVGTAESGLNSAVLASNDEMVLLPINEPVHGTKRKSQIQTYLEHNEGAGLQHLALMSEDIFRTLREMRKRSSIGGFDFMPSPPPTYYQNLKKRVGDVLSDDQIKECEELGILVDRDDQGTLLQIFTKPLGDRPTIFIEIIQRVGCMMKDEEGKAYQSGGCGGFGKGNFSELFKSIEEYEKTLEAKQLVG
Method in brief: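 Recombinant Arabidopsis thaliana HPPD enzyme, assayed by a previously published method.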

Chenopodium album = assay: Herbicidal activity against Chenopodium album assessed as reduction in plant growth measured 21 days after compound post-emergence spray application; assay type: functional
Method in brief: (§1)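 GR50 = rate giving 50% growth reduction, scored 21 days after postemergence spray. Application rates are expressed in kg/ha.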

Abutilon theophrasti = assay: Herbicidal activity against Abutilon theophrasti (velvetleaf) assessed as reduction in plant growth measured 21 days after compound post-emergence spray application; assay type: functional; method in brief: as §1
Echinochloa crus-galli = assay: Herbicidal activity against Echinochloa crus-galli (barnyard grass) assessed as reduction in plant growth measured 21 days after compound post-emergence spray application; assay type: functional; method in brief: as §1
Centaurea cyanus = assay: Herbicidal activity against Centaurea cyanus assessed as reduction in plant growth measured 21 days after compound post-emergence spray application; assay type: functional
Setaria italica = assay: Herbicidal activity against Setaria italica assessed as reduction in plant growth measured 21 days after compound post-emergence spray application; assay type: functional

| Compound | IC50 [1] | GR50 (Chenopodium album) | GR50 (Abutilon theophrasti) | GR50 (Echinochloa crus-galli) | GR50 (Centaurea cyanus) | GR50 (Setaria italica) |
| --- | --- | --- | --- | --- | --- | --- |
| Cc1nc(C)n(O)c1C(=O)c1ccc(S(C)(=O)=O)c(C2=NOCC2)c1Cl | 0.036 µM | 0.3 kg/ha | >3 kg/ha | 2 kg/ha |  |  |
| CCOc1c(S(=O)(=O)CC)ccc(C(=O)/C(=N\O)C(C)=O)c1Cl | 20 µM |  |  | >3 kg/ha | >3 kg/ha | >3 kg/ha |
| COc1c(S(C)(=O)=O)ccc(C(=O)/C(=N\O)C(C)=O)c1C | > 20 µM |  |  | >3 kg/ha | >3 kg/ha | >3 kg/ha |
| CSc1ccc(C(=O)/C(=N\O)C(C)=O)c(C)c1Cl | > 20 µM |  |  | >3 kg/ha | >3 kg/ha | >3 kg/ha |
| CC(=O)/C(=N/O)C(=O)c1ccc(S(C)(=O)=O)c(C2=NOCC2)c1Cl | 13 µM |  |  | 2.5 kg/ha | >3 kg/ha | >3 kg/ha |
| CCOc1c(S(=O)(=O)CC)ccc(C(=O)c2c(C)ncn2O)c1Cl | 20 µM | 0.4 kg/ha | >0.5 kg/ha | >0.5 kg/ha |  |  |
| CCOc1c(S(=O)(=O)CC)ccc(C(=O)c2c(C)nc(C)n2O)c1Cl | 0.048 µM | 0.05 kg/ha | 0.1 kg/ha | 0.5 kg/ha |  |  |
| CCOc1c(S(=O)(=O)CC)ccc(C(=O)c2c(C)nc(CC)n2O)c1Cl | 0.071 µM | 0.2 kg/ha | >0.5 kg/ha | >0.5 kg/ha |  |  |
| CCOc1c(S(=O)(=O)CC)ccc(C(=O)c2c(C)nc(C(C)C)n2O)c1Cl | 0.043 µM | 1.5 kg/ha | >3 kg/ha | >3 kg/ha |  |  |
| CCOc1c(S(=O)(=O)CC)ccc(C(=O)c2c(C)nc(-c3cccs3)n2O)c1Cl | > 20 µM | >3 kg/ha | >3 kg/ha | >3 kg/ha |  |  |
| CCOc1c(S(=O)(=O)CC)ccc(C(=O)c2c(C)nc(-c3cccn3C)n2O)c1Cl | > 20 µM | >3 kg/ha | >3 kg/ha | >3 kg/ha |  |  |
| CCOc1c(S(=O)(=O)CC)ccc(C(=O)c2c(C)nc(-c3ccccc3)n2O)c1Cl | > 20 µM | >0.5 kg/ha | >0.5 kg/ha | >0.5 kg/ha |  |  |
| CCOc1c(S(=O)(=O)CC)ccc(C(=O)c2c(C)nc(-c3ccc(Cl)cc3Cl)n2O)c1Cl | > 20 µM | >0.5 kg/ha | >0.5 kg/ha | >0.5 kg/ha |  |  |
| CCOc1c(S(=O)(=O)CC)ccc(C(=O)c2c(C)[n+]([O-])c(C)n2O)c1Cl | 0.19 µM | >3 kg/ha | >3 kg/ha | >3 kg/ha |  |  |
| COc1c(S(C)(=O)=O)ccc(C(=O)c2c(C)nc(C)n2O)c1C | 18 µM | 0.06 kg/ha | 0.7 kg/ha | >1 kg/ha |  |  |
| CSc1ccc(C(=O)c2c(C)nc(C)n2O)c(C)c1Cl | > 20 µM | >0.5 kg/ha | >0.5 kg/ha | >0.5 kg/ha |  |  |
| Cc1nc(C)n(O)c1C(=O)c1ccc(S(C)(=O)=O)cc1Cl | > 20 µM | >0.5 kg/ha | >0.5 kg/ha | >0.5 kg/ha |  |  |
| Cc1nc(C)n(O)c1C(=O)c1ccc(S(C)(=O)=O)c2ncccc12 | > 20 µM | >1 kg/ha | >1 kg/ha | >1 kg/ha |  |  |
| Cc1cc(C)c(C(=O)c2c(C)nc(C)n2O)c(C)c1 | > 20 µM | >3 kg/ha | >3 kg/ha | >3 kg/ha |  |  |
| Cc1[nH]n(C)c(=O)c1C(=O)c1ccc(S(C)(=O)=O)c(C2=NOCC2)c1Cl | 0.19 µM | <0.01 kg/ha | <0.01 kg/ha | <0.01 kg/ha |  |  |
